Rows were chosen to be rich in hits. Some 2% of all compounds tested hit in one or more screens of this group.
TROY signal inh = inhibitors of TROY-dependent NF-kB signaling | 0.98% of 360,000 active | AID 1347056 | Q293 LMP1-TROYcd NF-kB luciferase reporter, 4 h | inhibition, % at 10 µM;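 active = compounds whose plate-normalised and pattern-corrected inhibition of the luciferase reporter signal at the single screening dose is 50% or more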
TWEAK Fn14 block = inhibitors of TWEAK-Fn14 interaction signaling; TWEAK-stimulated Fn14 reporter cells, luciferase luminescence, 8 h; inhibition, % at 10 µM; 2% of 360,000 active; in the data active = inhibition above about 50%
CaV13 FRET inh = Primary screen for inhibitors of IQ motif and Ca2+-dependent inactivation inhibitor domain binding in CACNA1D, Förster resonance energy transfer in living cells, …; HEK cells, CFP/YFP FRET ICDI-IQ, plate reader, 10 min; percent FRET-ratio fall versus neutral wells; inhibition, % at 12.3 µM; 0.098% of 340,000 active; AID 743397;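 active = mean replicate inhibition of at least 30% and at least 1% of replicates passing that level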;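 note: 0% = median of the neutral control wells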
LGR2 antag = blocks bursicon-induced cAMP signaling via Drosophila LGR2. AID 720647. 0.35% of 380,000 active. inhibition, % at 9.99 µM. HEK293 LGR2, CRE-luciferase, bursicon-stimulated, 4 h;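 active = drop in luminescence signal, shown as inhibition above about 50% in the replicate tests, limit read from the data, passing the limit was not always enough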;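 note: agonist challenge used bursicon conditioned medium at about half maximal strength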
XiGFP reactiv = reactivates the inactive X chromosome in mouse fibroblasts; XiGFP mouse fibroblasts, % GFP-positive cells imaging, 3 d; cells co-treated with 5-aza-dC sensitizer; scaled so ellipticine positive control = 100%; 0.055% of 360,000 active; activation, % at 7.58 µM;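 active = mean normalized replicate activation at least 10% and every replicate at or above 10%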;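 note: 0% = median of on-plate neutral control wells and 100% = ellipticine 6 µM median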
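Assay system – SV40-immortalized XiGFP fibroblast cells, line 68-5-11 · Buffer or medium – DMEM supplemented with 5-aza-dC as sensitizing agent · Dosing – one concentration, pinned · Benchmarks – positive control ellipticine, 6 µM final · Times – 3 days compound exposure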
* hit, by the source's call; nt = no result given; + = active, no number.

SMILES	TROY signal inh	TWEAK Fn14 block	CaV13 FRET inh	LGR2 antag	XiGFP reactiv
O=C1CCCCn2nncc2COC[C@H](Cc2ccccc2)N1	nt	nt	nt	nt	0
COC(=O)C1=C(C)NC(=S)NC1/C=C/c1ccccc1 (configuration not stated)	-9	-10	-1	5	0
CCCCN=C1NN=C(c2ccc3c(c2)OCCO3)CS1	62*	70*	-4	35	0
CCC(=O)Nc1cc2nn(-c3ccc(C)cc3)nc2cc1C	90*	93*	-4	40	0
COc1ccc(CCNC(=O)c2ccc(CSc3ccc(Cl)cc3)o2)cc1OC	44	68*	-10	2	0
CCN(CC)S(=O)(=O)c1ccc(NC(=O)Nc2cccc(C(F)(F)F)c2)cc1	58*	76*	-5	nt	nt
O=C(N[C@H]1CC[C@H](CCNC(=O)C2CCC2)O[C@@H]1CO)c1ccncc1	nt	nt	nt	5	0
CCOC(=O)COc1ccc2ccccc2c1/C=C/[N+](=O)[O-]	20	32	-5	105*	0
COc1ccc(-c2nc(CSCC(=O)NCc3ccco3)c(C)o2)cc1	30	69*	nt	nt	nt
CNS(=O)(=O)c1cccc(C(=O)OCC(=O)c2cc(C)n(CC3CCCO3)c2C)c1 (configuration not stated)	47	37	-7	-41	0
Cc1ccc(S(=O)(=O)N(C)C[C@H]2Oc3ccc(NS(=O)(=O)c4ccc(F)cc4)cc3CC(=O)N([C@H](C)CO)C[C@H]2C)cc1	nt	nt	nt	5	-1
COc1ccc(N(C(=O)CCl)C(C(=O)NC2CCCCC2)c2cccnc2)cc1 (configuration not stated)	-13	47	-5	5	0
COc1ccccc1-c1ccc2c(c1)O[C@H](CN(C)S(=O)(=O)c1ccc(F)cc1)[C@H](C)CN([C@H](C)CO)S2(=O)=O	nt	nt	nt	1	-1
CCOC(=O)c1c(C)[nH]c(C(=O)N/N=C/c2cc([N+](=O)[O-])ccc2O)c1C	77*	77*	-2	3	0
O=c1cc2c(=O)oc3cc(O)c(O)oc3c2c(O)c1O	7	83*	-19	-3	0
CO[C@H]1CN(C)C(=O)c2ccc(NC(=O)C3CC3)cc2OC[C@H](C)N(C(=O)NC(C)C)C[C@@H]1C	nt	nt	nt	23	0
CCOc1ccccc1-n1c(SCC(=O)Nc2nccs2)nnc1-c1ccoc1C	-2	-2	-5	nt	nt
CN1/C(=C\C=Nc2ccc3ccccc3c2)C(C)(C)c2ccccc21	66*	3	nt	nt	nt
CN1CCN(Cc2nc3ccccc3c(=O)n2Cc2nc(-c3ccc4ccccc4c3)cs2)CC1	41	-121	-7	90*	1
C[C@H]1CN([C@@H](C)CO)C(=O)c2cc(NC(=O)CCCN(C)C)ccc2O[C@H]1CN(C)C(=O)Nc1ccc2c(c1)OCO2	nt	nt	nt	1	-1
O=C(Nc1ccc2oc(-c3ccccc3)nc2c1)c1ccc2c(c1)OCCO2	58*	36	-4	nt	nt
CCCNC(=O)N1[C@H](C#N)[C@H](c2ccc(C#Cc3ccc(F)cc3)cc2)[C@@H]1CO	nt	nt	nt	8	0
COc1ccc(-n2c(C)cc(C(=O)COC(=O)c3cc(NC(=O)c4cccs4)c(OC)c(OC)c3)c2C)cc1	-13	1	-7	-2	0
Cc1ccc2nc(Cl)c3nnnn3c2c1	84*	-16	nt	nt	nt
Cc1ccc(NC(=O)C2Cc3ccccc3CN2C(=O)c2ccco2)cc1S(=O)(=O)N(C)C (configuration not stated)	72*	9	-3	-14	0
SMILES	TROY signal inh	TWEAK Fn14 block	CaV13 FRET inh	LGR2 antag	XiGFP reactiv
Cc1ccc(SCc2cc(=O)[nH]c(/N=C(\N)Nc3ccccc3Sc3ccccc3)n2)cc1	-1	65*	-5	13	0
Cc1cc(Br)ccc1NC(=O)CN(C)C(=O)C1CCN(c2ncnc3sc(C)c(C)c23)CC1	45	59*	-5	14	1
Cc1n[nH]c2ccccc2c1=O	5	-21	-6	7	0
COc1cccc(CNc2nc(NCC3CC3)nc3ccsc23)c1OC	25	18	-6	0	0
Cc1cc(C)c2oc(C(=O)Nc3ccc(S(=O)(=O)Nc4nccs4)cc3)cc(=O)c2c1	1	73*	-3	-14	0
C[C@H](CO)N1C[C@H](C)[C@@H](CN(C)S(=O)(=O)c2ccc(Cl)cc2)Oc2ccc(NC(=O)C3CCCCC3)cc2CC1=O	nt	nt	nt	0	0
O=C(Nc1nccs1)c1cc2c(s1)CCCCC2	78*	100*	-6	nt	nt
Cn1c(=O)c2c(nc(N3CCc4ccccc4C3)n2Cc2ccccc2F)n(C)c1=O	47	61*	-5	nt	nt
CNNC(=S)NC1CC2CC1C1C=CCC21 (configuration not stated)	-29	9	41*	nt	0
CCC(=O)N(C)C[C@@H]1Oc2cc(C#CC3CC3)ccc2S(=O)(=O)N([C@@H](C)CO)C[C@H]1C	nt	nt	nt	1	-1
Cc1nc2ccc(NC(=O)c3cccs3)cc2c(=O)n1Cc1ccc(Cl)cc1	70*	83*	-9	nt	nt
CCS(=O)(=O)Nc1cccc(-c2nc3cccnc3s2)c1	-11	23	-5	-37	0
C[C@@H]1CN([C@@H](C)CO)S(=O)(=O)c2ccc(-c3cccnc3)cc2O[C@@H]1CN(C)C(=O)NC1CCCC1	nt	nt	nt	4	0
O=C([C@@H]1[C@@H](CO)[C@@H]2Cn3c(cccc3=O)[C@H]1N2C(=O)c1ccccc1)N1CCCCC1	nt	nt	nt	6	0
C[C@@H]1CN([C@@H](C)CO)C(=O)c2cc(NS(=O)(=O)c3ccccc3)ccc2O[C@@H](C)CCCCO[C@H]1CN(C)C(=O)Nc1cccc2ccccc12	nt	nt	nt	11	0
CNC[C@@H]1Oc2ccc(NS(=O)(=O)c3cccs3)cc2C(=O)N([C@@H](C)CO)C[C@H]1C	nt	nt	nt	-2	0
COc1ccc(CCNC(=O)CSc2cn(Cc3cccc(C)c3)c3ccccc23)cc1OC	24	23	49*	7	0
Cn1cc(Cl)c(C(=O)Nc2nc3ccccc3s2)n1	7	57*	-3	nt	nt
Cc1ccc2nc(/C(C#N)=C/c3cn[nH]c3-c3ccc(F)cc3)[nH]c2c1	16	59*	nt	nt	nt
O=c1[nH]c2c(s1)C(c1ccccc1)C1C3CCC(C3)C1S2 (configuration not stated)	17	11	nt	nt	nt
COc1ccc(CCNC(=O)c2cc3c(=O)n4ccccc4nc3n(CCN3CCOCC3)c2=N)cc1	48	63*	-2	7	0
Cc1cc(C(=O)CSc2nnc(-c3ccco3)o2)c(C)n1CC1COc2ccccc2O1 (configuration not stated)	nt	85*	nt	nt	nt
COc1ccc(S(=O)(=O)n2c([N+](=O)[O-])cnc2C)cc1OC	15	-1	0	-3	0
Cc1ccc(C(=O)Nc2ncc(C)s2)s1	16	57*	-3	-3	0
C[C@@H]1CN([C@H](C)CO)C(=O)c2cc(C#Cc3ccncc3)cnc2O[C@@H]1CN(C)C(=O)CN(C)C	nt	nt	nt	10	-1
Cc1ccc(S(=O)(=O)N2CCN(C(=O)C3CCN(c4ncnc5sc(C)c(C)c45)CC3)CC2)c(C)c1	42	51*	-3	20	0
CCNC(=O)COc1ccc(/C=C2\COc3ccccc3C2=O)cc1OC	32	46	-7	-13	0
COc1ccc(-n2nnnc2CNC(=O)C2CC(=O)N(c3ccc(F)cc3)C2)cc1 (configuration not stated)	-11	7	-5	1	0
O=C(C1CCCCC1)N1CC2(C1)[C@H](c1ccccc1)[C@H](CO)N2Cc1cncnc1	nt	nt	nt	-7	0
COc1ccc(OCC(=O)NNc2nc3ccccc3s2)cc1	79*	4	-18	nt	0

Source: PubChem BioAssay
